NadD block – NadD (S. aureus) enzyme inhibition | purified NadD enzyme, colorimetric absorbance read-out | hit rate 0.78% among 360,000 | inhibition, % at 20 µM; in the data active means inhibition above about 26%
core dimer inh – blocks dimerization of HCV core protein; hit rate 0.33% among 300,000; inhibition, % at 5 µM; AID 1899; TR-FRET GST/Flag-core106 dimerization, 1536-well;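 active means inhibition above the mean of all tested compounds plus 3 SD, set per screening campaign, cut at about 45% in these data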
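System: GST-tagged and Flag-tagged HCV core protein residues 1-106 / Input: core106 proteins, GST 13.5 nM and Flag 17 nM / Buffer or medium: KF-containing HEPES buffer, pH 7.45, DTT, CHAPS, BSA / Probe or stimulus: Eu-anti-GST and XL665-anti-Flag labelled anti-tag antibodies / Schedule: 4 h, 22.5 °C incubation / Technique: TR-FRET 671 and 617 nm emission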
ABHD5-PLIN5 inh – ABHD5-PLIN5 protein interaction inhibition. Split G. princeps luciferase complementation, luminescence, 4 h. inhibition, % at 4 µM. hit rate 0.78% among 360,000;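 active means inhibition above the mean inhibition across every tested compound plus 3 SD, cut at about 22% in these data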;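 further: 0% = DMSO only wells and the 100% control is not disclosed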
rCAG RNA binder – binds r(CAG) RNA repeats. hit rate 1.3% among 370,000. inhibition, % at 3 µM. r(CAG) RNA repeat, TO-PRO-1 dye displacement fluorescence;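 active means inhibition above the plate cutoff, the mean of all test compounds on that plate plus 3 SD, cut at about 35% in these data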;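 further: 0% = DMSO alone and 100% = 100 µM mitoxantrone as full dye displacement; higher means more dye released from RNA so lower well fluorescence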
ABHD5 PLIN5 conf – ABHD5-PLIN5 interaction inhibition, confirmed; shares compounds with ABHD5-PLIN5 inh; AID 651612; hit rate 67% among 2,200; inhibition, % at 4 µM; biochemical ABHD5-PLIN5 interaction, luminescence; in the data active means inhibition above about 23%;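 further: 0% = DMSO vehicle wells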
HNF4 split-luc – active in HNF4 split-luciferase counter-screen for ABHD5-PLIN5 inhibitors; hit rate 77% among 2,200; HNF4 dimerization, luminescence, biochemical; shares compounds with ABHD5-PLIN5 inh; inhibition, % at 4 µM;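 active means mean inhibition across replicate wells exceeding the computed hit threshold, cut at about 13% in these data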;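 further: light from luciferase halves that rejoin when HNF4 fusion proteins dimerize; 0% = DMSO only wells and the 100% control is not given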
Target sequence (P41235 whole entry, looked up, the tested form may be a part): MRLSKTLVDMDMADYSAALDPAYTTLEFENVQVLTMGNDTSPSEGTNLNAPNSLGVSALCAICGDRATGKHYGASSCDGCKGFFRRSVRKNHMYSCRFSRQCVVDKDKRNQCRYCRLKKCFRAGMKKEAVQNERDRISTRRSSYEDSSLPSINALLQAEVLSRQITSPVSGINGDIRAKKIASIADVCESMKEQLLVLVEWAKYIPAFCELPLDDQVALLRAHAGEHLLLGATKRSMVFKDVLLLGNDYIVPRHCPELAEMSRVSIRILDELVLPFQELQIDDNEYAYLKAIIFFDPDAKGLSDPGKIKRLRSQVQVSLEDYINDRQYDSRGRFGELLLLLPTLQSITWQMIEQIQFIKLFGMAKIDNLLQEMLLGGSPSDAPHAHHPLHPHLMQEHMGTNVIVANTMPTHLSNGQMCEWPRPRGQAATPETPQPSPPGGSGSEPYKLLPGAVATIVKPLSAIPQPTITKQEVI
* hit, by the source's call; . = no result shown. Only some compounds are listed: those with a hit (about 2.6% of all), similar ones and a draw of the others.

SMILES | NadD block | core dimer inh | ABHD5-PLIN5 inh | rCAG RNA binder | ABHD5 PLIN5 conf | HNF4 split-luc
COc1ccc(CNC(=O)C[C@H]2C[C@H](C(=O)N3CCOCC3)[C@@]3(CCC4CCCC4)c4[nH]c5cc(-c6ccco6)ccc5c4CCN3C2=O)cc1OC | -1.4 | . | 28.9* | 19.1 | 16.4 | 12.6*
O=C(O)c1ccccc1Sc1c([N+](=O)[O-])cc(C(F)(F)F)cc1[N+](=O)[O-] | 0.7 | 1.3 | 27.0* | 1.6 | 46.5* | 29.5*
CCOC(=O)c1ccc(NC(=O)c2nc(S(=O)(=O)Cc3ccccc3)ncc2Cl)cc1 | -1.2 | 5.6 | 49.5* | 1.9 | 92.0* | 92.3*
Cn1c(NCCN2CCCCC2)cc(=O)n(C)c1=O | 1.9 | -5.4 | 27.7* | -2.3 | -0.8 | 2.8
COC(=O)[C@]12C[C@H](CC(=O)N3CCOCC3)C(=O)N(Cc3ccccc3)C1=C[C@H](C1CCCC1)O[C@@H]2C | . | . | . | -0.5 | . | .
C=CCCC1CN(Cc2ccc(OC)cc2)S(=O)(=O)c2c(F)cccc2O1 (centres undefined) | . | . | . | 0.0 | . | .
COc1ccccc1C(=O)C1CCCN(C(=O)c2ccc(Cl)cc2)C1 (centres undefined) | -2.9 | . | -5.1 | -1.3 | . | .
O=C(Cc1ccc(Cl)cc1)Nc1cccc(S(=O)(=O)Nc2ccccc2F)c1 | -6.8 | 8.1 | -13.6 | 29.6 | . | .
O=C(NCc1ccc(C(=O)N2CCOCC2)cc1)c1cccc(Br)c1 | . | . | . | 0.8 | . | .
O=C(Nc1ccc2c(c1)OCCO2)C(c1ccnc2ccccc12)n1c(=O)c(-c2ccco2)nc2ccccc21 (centres undefined) | . | . | 50.3* | 21.8 | 25.9* | 7.3
S=C(NN=C1CCCCC1=NNC(=S)N1CCOCC1)N1CCOCC1 | . | . | . | 21.1 | . | .
O=C(/C=C/c1ccccc1O)c1ccccc1 | -4.8 | . | 28.8* | 0.4 | 78.8* | 63.8*
CC(C)CC1OC(C)CC2=C1C(=O)OC(C)(C)O2 (centres undefined) | 4.4 | . | -12.3 | 1.4 | . | .
CC(=O)Oc1c(Cl)cc(N(C(C)=O)S(=O)(=O)c2ccccc2)c2ccccc12 | -10.3 | -6.4 | 57.9* | -1.8 | 48.5* | 14.8*
COc1cc(-c2cc(C(=O)Nc3cc(S(=O)(=O)N4CCOCC4)ccc3C)c3ccccc3n2)cc(OC)c1OC | -4.1 | . | 5.8 | 12.1 | . | .
O=C(NCc1cccnc1)/C(=C\c1ccc(-c2cccc(Cl)c2)o1)S(=O)(=O)c1ccccc1 | -0.2 | 3.2 | 81.6* | -0.7 | 96.7* | 87.7*
Cc1oc(C)c2c(=O)ccc3c(c12)OC(N)=C(C#N)C3c1ccccc1 (centres undefined) | 10.4 | 16.4 | 4.8 | 18.9 | . | .
O=C(COC(=O)c1cc(S(=O)(=O)N2CCc3ccccc3C2)ccc1Cl)NCc1ccco1 | 26.7 | 10.2 | 28.5* | 10.6 | 45.1* | 59.2*
C=CCNC(=S)NNC(=O)CSc1nc2ccccc2s1 | 4.2 | -1.5 | -6.4 | 2.9 | . | .
O=c1c2cc3cc(Cl)ccc3nc2ncn1Cc1ccc(Oc2ccccc2)cc1 | . | . | . | 8.2 | . | .
CCN(CC)CCN(C(=O)/C=C/c1cccs1)c1nc2ccc(F)cc2s1 | 2.7 | -2.9 | 0.4 | 2.2 | . | .
CSc1ccccc1-c1ccc2nccn2c1 | 3.8 | . | 5.4 | 3.9 | . | .
CCCCn1c(=O)n(CC(=O)Nc2ccc(C)c(Cl)c2)c(=O)c2c1ncn2Cc1ccco1 | 2.2 | 31.9 | 35.7* | 7.7 | 26.1* | 9.2
C[C@H](CO)N1C[C@H](C)[C@@H](CN(C)Cc2ccc(Oc3ccccc3)cc2)Oc2c(NC(=O)C3CC3)cccc2C1=O | 1.2 | . | 27.9* | 11.7 | 9.0 | 4.4
COc1ccc(S(=O)(=O)NC(=O)C2(C)CCN2C(=O)Cc2cc(C)cc(C)c2)cc1 (centres undefined) | -4.3 | . | 2.1 | 10.8 | . | .
SMILES | NadD block | core dimer inh | ABHD5-PLIN5 inh | rCAG RNA binder | ABHD5 PLIN5 conf | HNF4 split-luc
Cc1ccc2c(c1C)-c1c(ccc(C)c1C)C(=O)C2=O | 0.2 | . | 51.7* | 3.2 | 42.8* | 68.5*
O=C(NCc1ccco1)c1cccc2c1C(=O)c1ccc(N3CCCC3)cc1S2(=O)=O | -0.9 | . | 25.8* | -30.0 | 32.9* | 73.5*
CC(=O)N1CCN(c2nc(N)c(C#N)c(CC#N)c2C#N)CC1 | 0.1 | 0.8 | 12.5 | 0.7 | . | .
COc1ccc(-n2c(N)c(C(=O)NCc3ccco3)c3nc4ccccc4nc32)c(OC)c1 | 8.9 | 6.9 | 28.9* | 13.9 | 50.7* | 67.5*
O=C(NCc1cccnc1)/C(=C/c1ccc(-c2cccc(Cl)c2)o1)S(=O)(=O)c1ccccc1 | -3.2 | 3.1 | 47.7* | -1.8 | 40.0* | 38.8*
Cc1ccc(-n2c(SCC(=O)c3ccccc3Br)nnc2-c2ccncc2)cc1 | . | . | . | 9.0 | . | .
O=c1cc(-c2ccccc2Cl)oc2ccc([N+](=O)[O-])c(O)c12 | 8.4 | 2.1 | -6.1 | 0.7 | . | .

Source: PubChem BioAssay
